pKi: −log10 of the molar value.
Columns and labels:
Blood [1] = assay: Biodistribution in Sprague-Dawley rat blood at 350 uCi, iv after 5 mins; format: ADME, organism-based; details: in vivo
Heart [2] = assay: Biodistribution in Sprague-Dawley rat heart at 350 uCi, iv after 5 mins; format: ADME, organism-based; details: in vivo
Lung [3] = assay: Biodistribution in Sprague-Dawley rat lung at 350 uCi, iv after 5 mins; format: ADME, organism-based; details: in vivo
Liver [4] = assay: Biodistribution in Sprague-Dawley rat liver at 350 uCi, iv after 5 mins; format: ADME, organism-based; details: in vivo
Muscle tissue [5] = assay: Biodistribution in Sprague-Dawley rat muscle at 350 uCi, iv after 5 mins; format: ADME, organism-based; details: in vivo
Rattus norvegicus [6] = assay: Biodistribution in Sprague-Dawley rat fat at 350 uCi, iv after 5 mins; format: ADME, organism-based, Adipose tissue; details: in vivo
Pancreas [7] = assay: Biodistribution in Sprague-Dawley rat pancreas at 350 uCi, iv after 5 mins; format: ADME, organism-based; details: in vivo
Spleen [8] = assay: Biodistribution in Sprague-Dawley rat spleen at 350 uCi, iv after 5 mins; format: ADME, organism-based; details: in vivo
Kidney [9] = assay: Biodistribution in Sprague-Dawley rat kidney at 350 uCi, iv after 5 mins; format: ADME, organism-based; details: in vivo
Brain [10] = assay: Biodistribution in Sprague-Dawley rat brain at 350 uCi, iv after 5 mins; format: ADME, organism-based; details: in vivo
Blood [11] = assay: Biodistribution in Sprague-Dawley rat blood at 350 uCi, iv after 30 mins; format: ADME, organism-based; details: in vivo, 0.5 h
Heart [12] = assay: Biodistribution in Sprague-Dawley rat heart at 350 uCi, iv after 30 mins; format: ADME, organism-based; details: in vivo, 0.5 h
Lung [13] = assay: Biodistribution in Sprague-Dawley rat lung at 350 uCi, iv after 30 mins; format: ADME, organism-based; details: in vivo, 0.5 h
Muscle tissue [14] = assay: Biodistribution in Sprague-Dawley rat muscle at 350 uCi, iv after 30 mins; format: ADME, organism-based; details: in vivo, 0.5 h
Rattus norvegicus [15] = assay: Biodistribution in Sprague-Dawley rat fat at 350 uCi, iv after 30 mins; format: ADME, organism-based, Adipose tissue; details: in vivo, 0.5 h
Pancreas [16] = assay: Biodistribution in Sprague-Dawley rat pancreas at 350 uCi, iv after 30 mins; format: ADME, organism-based; details: in vivo, 0.5 h
Spleen [17] = assay: Biodistribution in Sprague-Dawley rat spleen at 350 uCi, iv after 30 mins; format: ADME, organism-based; details: in vivo, 0.5 h
Kidney [18] = assay: Biodistribution in Sprague-Dawley rat kidney at 350 uCi, iv after 30 mins; format: ADME, organism-based; details: in vivo, 0.5 h
Brain [19] = assay: (§1) Biodistribution in Sprague-Dawley rat brain at 350 uCi, iv after 30 mins; format: ADME, organism-based; details: in vivo, 0.5 h
Liver [20] = assay: Biodistribution in Sprague-Dawley rat liver at 350 uCi, iv after 30 mins; format: ADME, organism-based; details: in vivo, 0.5 h
Blood [21] = assay: Biodistribution in Sprague-Dawley rat blood at 350 uCi, iv after 30 mins in presence of cyclosporin A; format: ADME, organism-based; details: in vivo, 0.5 h
Heart [22] = assay: Biodistribution in Sprague-Dawley rat heart at 350 uCi, iv after 30 mins in presence of cyclosporin A; format: ADME, organism-based; details: in vivo, 0.5 h
Lung [23] = assay: Biodistribution in Sprague-Dawley rat lung at 350 uCi, iv after 30 mins in presence of cyclosporin A; format: ADME, organism-based; details: in vivo, 0.5 h
Liver [24] = assay: Biodistribution in Sprague-Dawley rat liver at 350 uCi, iv after 30 mins in presence of cyclosporin A; format: ADME, organism-based; details: in vivo, 0.5 h
Muscle tissue [25] = assay: Biodistribution in Sprague-Dawley rat muscle at 350 uCi, iv after 30 mins in presence of cyclosporin A; format: ADME, organism-based; details: in vivo, 0.5 h
Rattus norvegicus [26] = assay: Biodistribution in Sprague-Dawley rat fat at 350 uCi, iv after 30 mins in the presence of cyclosporin A; format: ADME, organism-based, Adipose tissue; details: in vivo, 0.5 h
Pancreas [27] = assay: Biodistribution in Sprague-Dawley rat pancreas at 350 uCi, iv after 30 mins in the presence of cyclosporin A; format: ADME, organism-based; details: in vivo, 0.5 h
Spleen [28] = assay: Biodistribution in Sprague-Dawley rat spleen at 350 uCi, iv after 30 mins in the presence of cyclosporin A; format: ADME, organism-based; details: in vivo, 0.5 h
Kidney [29] = assay: Biodistribution in Sprague-Dawley rat kidney at 350 uCi, iv after 30 mins in the presence of cyclosporin A; format: ADME, organism-based; details: in vivo, 0.5 h
Brain [30] = assay: Biodistribution in Sprague-Dawley rat brain at 350 uCi, iv after 30 mins in the presence of cyclosporin A; format: ADME, organism-based; details: in vivo, 0.5 h
Cerebellum [31] = assay: Biodistribution in Sprague-Dawley rat cerebellum at 350 uCi, iv after 30 mins; format: ADME, organism-based; details: in vivo, 0.5 h
Striatum [32] = assay: Biodistribution in Sprague-Dawley rat striatum at 350 uCi, iv after 30 mins; format: ADME, organism-based; details: in vivo, 0.5 h
Rattus norvegicus [33] = assay: Biodistribution in Sprague-Dawley rat brain stem at 350 uCi, iv after 30 mins; format: ADME, organism-based; details: in vivo, 0.5 h
Cortex [34] = assay: Biodistribution in Sprague-Dawley rat cortex at 350 uCi, iv after 30 mins; format: ADME, organism-based; details: in vivo, 0.5 h
Thalamus [35] = assay: Biodistribution in Sprague-Dawley rat thalamus at 350 uCi, iv after 30 mins; format: ADME, organism-based; details: in vivo, 0.5 h
Hippocampus [36] = assay: Biodistribution in Sprague-Dawley rat hippocampus at 350 uCi, iv after 30 mins; format: ADME, organism-based; details: in vivo, 0.5 h
Brain [37] = assay: as §1; format: ADME, organism-based; details: in vivo, 0.5 h; remark: listed apart in the source
Cerebellum [38] = assay: Biodistribution in Sprague-Dawley rat cerebellum at 350 uCi, iv after 30 mins in presence of cyclosporin A; format: ADME, organism-based; details: in vivo, 0.5 h
Striatum [39] = assay: Biodistribution in Sprague-Dawley rat striatum at 350 uCi, iv after 30 mins in presence of cyclosporin A; format: ADME, organism-based; details: in vivo, 0.5 h
Rattus norvegicus [40] = assay: Biodistribution in Sprague-Dawley rat brain stem at 350 uCi, iv after 30 mins in presence of cyclosporin A; format: ADME, organism-based; details: in vivo, 0.5 h
Cortex [41] = assay: Biodistribution in Sprague-Dawley rat cortex at 350 uCi, iv after 30 mins in presence of cyclosporin A; format: ADME, organism-based; details: in vivo, 0.5 h
Thalamus [42] = assay: Biodistribution in Sprague-Dawley rat thalamus at 350 uCi, iv after 30 mins in presence of cyclosporin A; format: ADME, organism-based; details: in vivo, 0.5 h
Hippocampus [43] = assay: Biodistribution in Sprague-Dawley rat hippocampus at 350 uCi, iv after 30 mins in presence of cyclosporin A; format: ADME, organism-based; details: in vivo, 0.5 h
Brain [44] = assay: Biodistribution in Sprague-Dawley rat brain at 350 uCi, iv after 30 mins in presence of cyclosporin A; format: ADME, organism-based; details: in vivo, 0.5 h
[45] = Biodistribution in cynomolgus monkey striatum at 5 to 7 mCi, iv up to 100 mins by microPET analysis; format: ADME, organism-based, Macaca fascicularis; details: in vivo
How it was run: (§2)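 Male cynomolgus monkeys (4–6 kg) were fasted 12 h, induced with ketamine (10 mg/kg) and glycopyrrolate (0.13 mg/kg) i.m., intubated and kept on 0.75–2.0% isoflurane. After attenuation-correction transmission scans, 5–7 mCi of tracer was given via venous catheter and a 100 min dynamic microPET scan was acquired. MRI-coregistered regions of interest yielded time-activity curves; n = 3.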

[46] = Biodistribution in cynomolgus monkey striatum at 5 to 7 mCi, iv after 10 mins by microPET analysis; format: ADME, organism-based, Macaca fascicularis; details: in vivo; how it was run: as §2
Brain [47] = assay: Ratio of drug uptake in Sprague-Dawley rat brain in absence of cyclosporin A to drug uptake in Sprague-Dawley rat brain in presence of cyclosporin A; format: ADME, tissue-based; details: in vivo
How it was run: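 Cyclosporine A (Sandimmune diluted 1:1 with saline) was given i.v. at 25 mg/kg 30 min before the radioligand. Rats were euthanized 30 min after tracer injection. Groups were compared with controls by Student t test (n=4).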

[48] = target: Sigma non-opioid intracellular receptor 1 (Cavia porcellus, UniProt Q60492); assay: Displacement of (+)- [3H]pentazocine from sigma 1 receptor expressed in guinea pig brain membrane homogenates by scintillation counting analysis; format: cell membranes
Chain of Sigma non-opioid intracellular receptor 1 (Q60492 whole entry): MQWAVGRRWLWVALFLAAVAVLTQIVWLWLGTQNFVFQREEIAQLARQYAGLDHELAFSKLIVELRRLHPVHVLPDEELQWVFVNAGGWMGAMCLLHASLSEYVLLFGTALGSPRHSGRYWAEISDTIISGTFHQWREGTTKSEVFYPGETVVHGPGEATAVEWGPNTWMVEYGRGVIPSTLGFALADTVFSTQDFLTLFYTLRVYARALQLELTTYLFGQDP

[49] = target: T1, Vesicular acetylcholine transporter (Homo sapiens, UniProt Q16572); assay: Displacement of (-)-[3H]vesamicol from human VAChT expressed in rat PC12 cell membrane after 20 hrs; format: cell membranes, PC-12
T1 sequence (Q16572 whole entry): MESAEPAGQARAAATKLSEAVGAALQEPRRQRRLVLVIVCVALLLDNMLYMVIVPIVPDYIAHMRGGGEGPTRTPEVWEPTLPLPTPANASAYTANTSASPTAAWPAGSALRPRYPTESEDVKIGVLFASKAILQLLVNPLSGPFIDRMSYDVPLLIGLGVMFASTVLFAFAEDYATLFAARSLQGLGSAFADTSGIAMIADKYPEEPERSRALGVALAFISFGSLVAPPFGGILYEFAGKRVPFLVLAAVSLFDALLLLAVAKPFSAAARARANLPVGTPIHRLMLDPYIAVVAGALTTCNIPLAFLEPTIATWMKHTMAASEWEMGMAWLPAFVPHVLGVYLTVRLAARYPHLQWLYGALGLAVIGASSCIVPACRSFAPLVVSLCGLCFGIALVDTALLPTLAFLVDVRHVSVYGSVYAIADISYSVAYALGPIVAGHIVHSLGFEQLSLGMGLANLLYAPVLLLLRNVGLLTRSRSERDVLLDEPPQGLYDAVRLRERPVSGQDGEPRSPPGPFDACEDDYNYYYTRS

[50] = Displacement of [3H]DTG from sigma 2 receptor in rat liver membrane homogenates after 120 mins by scintillation counting analysis; format: cell membranes
How it was run: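 Rat liver membrane homogenate (~300 µg protein) with ~5 nM [3H]DTG plus 1 µM (+)-pentazocine to block sigma-1 sites, 120 min at room temperature, pH 7.4 Tris buffer. Nonspecific binding taken with 10 µM haloperidol. Filtration and scintillation counting.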

Macaca fascicularis = assay: Ratio of drug level in cynomolgus monkey […] at 5 to 7 mCi, iv after 70 mins; details: in vivo

[11CH3]Nc1ccc(C(=O)C2CCN([C@H]3Cc4ccccc4C[C@@H]3O)CC2)cc1 showed a Drug uptake (Blood [1]) of 0.34 % ID/g, a Drug uptake (Heart [2]) of 0.49 % ID/g and a Drug uptake (Lung [3]) of 1.77 % ID/g. It also gave a Drug uptake (Liver [4]) of 3.45 % ID/g, a Drug uptake (Muscle tissue [5]) of 0.22 % ID/g and a Drug uptake (Rattus norvegicus [6]) of 0.18 % ID/g. For the same compound, the Drug uptake (Pancreas [7]) was 0.89 % ID/g, the Drug uptake (Spleen [8]) was 1.19 % ID/g and the Drug uptake (Kidney [9]) was 1.47 % ID/g. For the same compound, the Drug uptake (Brain [10]) was 0.57 % ID/g, the Drug uptake (Blood [11]) was “Active” and the Drug uptake (Heart [12]) was “Active”. The Drug uptake (Lung [13]) was “Active”, the Drug uptake (Muscle tissue [14]) was “Active” and the Drug uptake (Rattus norvegicus [15]) was “Active”. The Drug uptake (Pancreas [16]) was “Active”, the Drug uptake (Spleen [17]) was “Active” and the Drug uptake (Kidney [18]) was “Active”. For the same compound, the Drug uptake (Brain [19]) was “Active”, the Drug uptake (Liver [20]) was 2.44 % ID/g and the Drug uptake (Blood [21]) was “Active”. For the same compound, the Drug uptake (Heart [22]) was “Active”, the Drug uptake (Lung [23]) was “Active” and the Drug uptake (Liver [24]) was “Active”. The Drug uptake (Muscle tissue [25]) was “Active”, the Drug uptake (Rattus norvegicus [26]) was “Active” and the Drug uptake (Pancreas [27]) was “Active”. The Drug uptake (Spleen [28]) was “Active”, the Drug uptake (Kidney [29]) was 1.21 % ID/g and the Drug uptake (Brain [30]) was “Active”. It also gave a Drug uptake (Cerebellum [31]) of 0.157 % ID/g, a Drug uptake (Striatum [32]) of 0.593 % ID/g and a Drug uptake (Rattus norvegicus [33]) of 0.245 % ID/g. The Drug uptake (Cortex [34]) was 0.262 % ID/g, the Drug uptake (Thalamus [35]) was 0.293 % ID/g and the Drug uptake (Hippocampus [36]) was 0.265 % ID/g. For the same compound, the Drug uptake (Brain [37]) was 0.272 % ID/g, the Drug uptake (Cerebellum [38]) was 0.404 % ID/g and the Drug uptake (Striatum [39]) was 1.02 % ID/g. It also gave a Drug uptake (Rattus norvegicus [40]) of 0.577 % ID/g, a Drug uptake (Cortex [41]) of 0.637 % ID/g and a Drug uptake (Thalamus [42]) of 0.6 % ID/g. The Drug uptake (Hippocampus [43]) was 0.562 % ID/g, the Drug uptake (Brain [44]) was 0.596 % ID/g and the Drug uptake [45] was “Active”. The Drug uptake [46] was “Active”, the Ratio (Brain [47]) was 2.2 and the pKi [48] was 6.00. The pKi [49] was 9.11, the pKi [50] was 4.94 and the Ratio (Macaca fascicularis) was > 2.5.
